In ChEMBL document CHEMBL2177000, “Pharmacokinetic optimization of class-selective histone deacetylase inhibitors and identification of associated candidate predictive biomarkers of hepatocellular carcinoma tumor response” (J Med Chem, 2012):
Activity calls are given as the source filed them. The rule behind the calls is not given here.

Key:
Mus musculus [1] = assay: Oral bioavailability in BALB/C mouse at 10 mg/kg by LC-MS/MS method; format: ADME, organism-based; details: in vivo
How it was run: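 Bioavailability from single-dose iv (2 mg/kg, 5% DMSO/40% PEG400/55% saline) and oral gavage (10 mg/kg, 0.445% microcrystalline cellulose microsuspension) studies in BALB/C nude mice (N = 16 per arm); plasma at eight (po) or nine (iv) time points, LC-MS/MS, noncompartmental analysis.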

Mus musculus [2] = assay: Half life in BALB/C mouse at 10 mg/kg, po or 2 mg/kg, iv by LC-MS/MS method; format: ADME, organism-based; details: in vivo
How it was run: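 Female-unspecified BALB/C nude mice (15−20 g, N = 16 per arm); iv bolus 2 mg/kg in 5% DMSO/40% PEG400/55% saline and/or oral gavage 10 mg/kg as 0.445% microcrystalline cellulose microsuspension. Blood sampled at nine (iv) or eight (po) time points into sodium heparin tubes; plasma by LC-MS/MS; noncompartmental analysis.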

HGC-27 = format: functional, Homo sapiens
BGC-823 = format: functional, Homo sapiens
Bel-7402 = format: functional, Homo sapiens
SMMC-7721 = format: functional, Homo sapiens
Mus musculus [3] = assay: Toxicity in human Bel7404 cells xenografted BALB/C mouse assessed as body weight loss at 100 mg/kg, po administered every other day for 4 weeks; details: in vivo, 672 h
Mus musculus [4] = assay: Inhibition of Class 1 histone deacetylase in treatment responding human hepatocellular carcinoma patient tumor xenografted in BALB/C mouse assessed as induction of histone H3 acetylation at 100 mg/kg, po administered every other day for 4 weeks by immunohistochemistry; format: functional, organism-based; set-up: dose 100 mg/kg
How it was run: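 Patient-derived HCC xenografts in female nude mice given 100 mpk Q2D PO (15% Kleptose, pH 4.5 tartaric buffer); single dose on last day, tumors harvested 0 to 24 h post-dose. Paraffin sections, citrate pH 6.0 antigen retrieval, anti-Ac-H3 (Lys9) 1:200 overnight 4 °C, HRP/DAB; scored 0−3 independently by two pathologists.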

Mus musculus [5] = assay: Up-regulation of SDC2 gene expression in human hepatocellular carcinoma patient tumor xenografted in BALB/C mouse at 100 mg/kg, po administered every other day for 4 weeks by […]; format: functional, organism-based; set-up: dose 100 mg/kg
How it was run: (§1)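 Patient HCC tumor fragments (3 × 3 × 3 mm3) implanted subcutaneously in female BALB/c nu/nu mice; at ~200 (150−250) mm3 dosed orally Q2D 100 mpk in 15% Kleptose pH 4.5 tartaric buffer for about four weeks. Tumor RNA (TRIzol, DNase I) run on 22-gene qRT-PCR array, normalized to GAPDH/β-glucuronidase by ΔCt, fold change versus day 0.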

Mus musculus [6] = assay: Up-regulation of HIC1 gene expression in human hepatocellular carcinoma patient tumor xenografted in BALB/C mouse at 100 mg/kg, po administered every other day for 4 weeks by […]; format: functional, organism-based; set-up: dose 100 mg/kg; how it was run: as §1
Mus musculus [7] = assay: Up-regulation of CDKN2A gene expression in human hepatocellular carcinoma patient tumor xenografted in BALB/C mouse at 100 mg/kg, po administered every other day for 4 weeks by […]; format: functional, organism-based; set-up: dose 100 mg/kg; how it was run: as §1
Mus musculus [8] = assay: Up-regulation of THBS1 gene expression in human hepatocellular carcinoma patient tumor xenografted in BALB/C mouse at 100 mg/kg, po administered every other day for 4 weeks by […]; format: functional, organism-based; set-up: dose 100 mg/kg; how it was run: as §1
Mus musculus [9] = assay: Up-regulation of CTGF gene expression in human hepatocellular carcinoma patient tumor xenografted in BALB/C mouse at 100 mg/kg, po administered every other day for 4 weeks by […]; format: functional, organism-based; set-up: dose 100 mg/kg; how it was run: as §1
Mus musculus [10] = assay: Up-regulation of CDKN1C gene expression in human hepatocellular carcinoma patient tumor xenografted in BALB/C mouse at 100 mg/kg, po administered every other day for 4 weeks by […]; format: functional, organism-based; set-up: dose 100 mg/kg; how it was run: as §1
SGC-7901 = assay: Inhibition of Class 1 histone deacetylase in human SGC7901 cells assessed as histone H3 acetylation at 0.6 to 5 uM incubated for 24 hrs by Western blot method; format: cell-based
How it was run: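 SGC-7901 cells (1 × 10^6) seeded overnight, treated 24 h at indicated concentrations; lysed on ice with protease inhibitor, 15 000 g supernatant; 30 μg protein by SDS-PAGE, nitrocellulose, antibody probing for acetylated histone H3 and p21, ECL detection.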

Structure (SMILES) | F (Mus musculus [1]) | t1/2 (Mus musculus [2]) | GI90 (HGC-27) | GI90 (BGC-823) | GI90 (Bel-7402) | GI90 (SMMC-7721) | Activity (Mus musculus [3]) | inhibition (Mus musculus [4]) | Activity (Mus musculus [5]) | Activity (Mus musculus [6]) | Activity (Mus musculus [7]) | Activity (Mus musculus [8]) | Activity (Mus musculus [9]) | Activity (Mus musculus [10]) | inhibition (SGC-7901)
CN1C[C@H](C(=O)Nc2ccc(Cl)cc2)[C@@H](c2ccc(/C=C/C(=O)Nc3ccccc3N)cc2)C1 [listing 1 of 2 here] | 100% | 3.4 h | 1000 nM | 2200 nM | 1200 nM | 1900 nM | < 10% | – | – | – | – | – | – | – | –
CN1C[C@H](C(=O)Nc2ccc(Cl)cc2)[C@@H](c2ccc(/C=C/C(=O)Nc3ccccc3N)cc2)C1 [listing 2 of 2 here] | – | – | – | – | – | – | – | Active | Active | inactive | inactive | Active | Active | Active | Dose-dependent effect
